The source of these data is PMC4180501 (Biochimica et biophysica acta, 2012).

Numbering of substitutions follows the chain as printed.

Test [1] has as its target T1, GK- W257 (W99R/W167F) (Homo sapiens, UniProt P35557, W167F/W99R).
T1 sequence (P35557 1-465 W99R/W167F): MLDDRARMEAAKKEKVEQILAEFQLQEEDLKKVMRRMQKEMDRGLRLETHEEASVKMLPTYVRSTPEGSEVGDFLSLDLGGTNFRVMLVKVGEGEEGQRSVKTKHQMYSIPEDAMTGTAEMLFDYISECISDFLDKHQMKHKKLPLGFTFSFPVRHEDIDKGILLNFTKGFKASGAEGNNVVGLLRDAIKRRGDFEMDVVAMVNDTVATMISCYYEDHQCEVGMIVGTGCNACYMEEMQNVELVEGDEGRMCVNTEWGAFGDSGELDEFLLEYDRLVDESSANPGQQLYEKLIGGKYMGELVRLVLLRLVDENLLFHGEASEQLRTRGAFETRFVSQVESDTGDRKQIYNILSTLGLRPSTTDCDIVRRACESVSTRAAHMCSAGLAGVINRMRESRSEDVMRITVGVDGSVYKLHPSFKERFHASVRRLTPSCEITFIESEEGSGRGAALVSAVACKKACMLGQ
Nature of the test: NADP+-coupled spectrophotometric kinetic assay. It counts as biochemical. The conditions noted are these: W-257, no GKA.

Test [2] concerns the target T1, GK- W257 (W99R/W167F). Nature of the test: D-glucose binding by tryptophan fluorescence titration. Conditions: W-257, no GKA.
The target of test [3] is T2, GK-WT (Homo sapiens, UniProt P35557).
T2 sequence (P35557 1-465): T1 sequence (P35557 1-465 W99R/W167F) with R99W, F167W
Nature of the test: NADP+-coupled spectrophotometric kinetic assay. It counts as biochemical. The conditions noted are these: GK-WT, no GKA.

In test [4] the target is T3, GK-W99 (W167F/W257F) (Homo sapiens, UniProt P35557, W167F/W257F).
T3 sequence (P35557 1-465 W167F/W257F): T1 sequence (P35557 1-465 W99R/W167F) with R99W, W257F
Nature of the test: NADP+-coupled spectrophotometric kinetic assay. It counts as biochemical. The conditions noted are these: W-99, no GKA. In outline:
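Recombinant human β-cell glucokinase single-Trp variant, expressed in E. coli as a GST fusion and sequence-verified. Catalytic parameters came from an NADP+-coupled spectrophotometric assay run with or without 30% glycerol. Hill coefficient and glucose S0.5 were obtained by fitting v/Vmax = [glucose]^H/(K′+[glucose]^H), with […].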

For the compound `OC[C@H]1OC(O)[C@H](O)[C@@H](O)[C@@H]1O` (stereo partly drawn) [D-glucose], the “Glucose S0.5” value is recorded as 4.70 mM in test [1] (30% glycerol); 9.82 mM in test [1] (no glycerol); 3.15 mM in test [3] (30% glycerol); 6.26 mM in test [3] (no glycerol); 6.53 mM in test [4] (30% glycerol); 21.0 mM in test [4] (no glycerol). Moreover, the kcat (as a rule, the maximal rate divided by the concentration of active sites) in test [1] (30% glycerol) amounted to 6.37 s⁻¹; in test [1] (no glycerol) it was 12.4 s⁻¹; in test [4] (30% glycerol) it was 6.10 s⁻¹; in test [4] (no glycerol) it was 8.47 s⁻¹. The “nH (Hill coefficient towards glucose)” value in test [1] (30% glycerol) is 1.43; in test [1] (no glycerol), 1.23; in test [3] (30% glycerol), 1.78; in test [3] (no glycerol), 1.69; in test [4] (30% glycerol), 1.52; in test [4] (no glycerol) it was 1.24. Besides, the figures for the kcat/S0.5 in test [1] (no glycerol), in test [4] (30% glycerol) and in test [4] (no glycerol) were 1270 M⁻¹ s⁻¹, 930 M⁻¹ s⁻¹ and 400 M⁻¹ s⁻¹, respectively. Moreover, the Kd – broadly, the concentration at which binding is half-saturated – is 2.09 mM in test [2] (20% glycerol) and 11.3 mM in test [2] (no glycerol).
